Experimental findings from ChEMBL document CHEMBL3351984, “Structure-based design and synthesis of antiparasitic pyrrolopyrimidines targeting pteridine reductase 1” (J Med Chem, 2014) are described below.

Active and inactive are the calls of the source. The rule behind the calls is not given here.

The first data set has as its system Mus musculus. Briefly: Toxicity in ICR mouse assessed as transient clinical signs at 30 mg/kg, ip. The data set is classed as organism-based. More on the design: dose 30 mg/kg, route intraperitoneal. As to conditions: in vivo.
Regarding `Nc1nc(N)c2c(-c3ccccc3)c(-c3ccc(F)cc3)[nH]c2n1`, the Activity result is given as “Toxic”.

The test system of another data set is Mus musculus. Briefly: Toxicity in ICR mouse assessed as clinical signs at 10 mg/kg, ip. It is filed as organism-based. As to conditions: in vivo. Also noted: dose 10 mg/kg, route intraperitoneal.
Take `Nc1nc(N)c2c(-c3ccccc3)c(-c3ccc(F)cc3)[nH]c2n1`: the Activity entry is listed as “Non-toxic”.

A further data set relates to Mus musculus. Briefly: Toxicity in ICR mouse assessed as fatality at 100 mg/kg, ip. It is filed as organism-based. Also noted: dose 100 mg/kg, route intraperitoneal. As to conditions: in vivo. The essentials:
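Maximum tolerated dose study in mice at 10, 30 and 100 mg/kg, scoring clinical signs and fatality.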
For `Nc1nc(N)c2c(-c3ccccc3)c(-c3ccc(F)cc3)[nH]c2n1`, the Activity result is “Toxic”.

The subject of another data set is Trypanosoma brucei brucei. Description: Antitrypanocidal activity against bloodstream forms of Trypanosoma brucei brucei Lister 427 after 6 hrs by time-kill assay. The data set is classed as functional, organism-based.
Conditions: not given
With `Nc1nc2[nH]cc(CCc3ccccc3)c2c(=O)[nH]1`, the result was inactive. The same measure, in the same setting: next, `Nc1nc(N)c2c(-c3ccccc3)c(-c3ccccc3)[nH]c2n1`: “inactive”; `Nc1nc(N)c(C(C[N+](=O)[O-])c2ccccc2)c(N)n1` (stereo unspecified): “inactive”.

For `N#Cc1c[nH]c2nc(N)nc(N3CCSCC3)c12`, the outcome was inactive. `CC(C)COc1nc(N)nc(N)c1C(C[N+](=O)[O-])c1ccc(F)cc1` (stereo unspecified): the outcome was inactive. Regarding `Nc1nc2[nH]c(-c3ccccc3)c(-c3ccccc3)c2c(=O)[nH]1`, the result was inactive. On the same count and under the same terms, the value for `N#Cc1c(-c2cccc(C=O)c2)[nH]c2nc(N)nc(N)c12` was “inactive”; that for `Nc1nc(N)c2c(-c3ccccc3)c(-c3ccc(F)cc3)[nH]c2n1` was “inactive”; that for `Nc1nc(N)c(C(CCc2ccccc2)C[N+](=O)[O-])c(N)n1` (stereo unspecified) was “inactive”. Still for that read-out and setting: next, `Nc1nc(N2CCSCC2)c2cc[nH]c2n1`: “inactive”. On the same count and under the same terms, next, `Nc1nc2[nH]c(-c3ccc(CCCN4CCOCC4)cc3)c(-c3ccccc3)c2c(=O)[nH]1`: “inactive”; `N#Cc1c[nH]c2nc(N)nc(N)c12`: “inactive”; `Nc1nc(N)c(C(C[N+](=O)[O-])c2ccc(F)cc2)c(NC2CCCCC2)n1` (stereo unspecified): “inactive”.

`Nc1nc(N)c(C(C[N+](=O)[O-])c2ccccc2)c(=O)[nH]1` (stereo unspecified): the outcome was inactive. Still for that read-out and setting: the value for `Nc1nc(N)c(C(CCc2ccccc2)C[N+](=O)[O-])c(=O)[nH]1` (stereo unspecified) was “inactive”.

`Nc1nc2[nH]c(-c3ccc(F)cc3)c(-c3ccccc3)c2c(=O)[nH]1`: the outcome was inactive. On to `COc1nc(N)nc2[nH]cc(C#N)c12`, for which the outcome was inactive.

`CC(C)Oc1nc(N)nc(N)c1C(C[N+](=O)[O-])c1ccc(F)cc1` (stereo unspecified): the result was inactive.

Take `Nc1nc(N)c(C(C[N+](=O)[O-])c2ccc(F)cc2)c(N)n1` (stereo unspecified): the outcome was inactive. Still for that read-out and setting: next, `Nc1nc(N)c(C(C[N+](=O)[O-])c2ccc(F)cc2)c(=O)[nH]1` (stereo unspecified): “inactive”.

In the case of `Cc1ccc(C(C[N+](=O)[O-])c2c(N)nc(N)nc2N)cc1` (stereo unspecified), the result was inactive. As for `Cc1ccc(C(C[N+](=O)[O-])c2c(N)nc(N)[nH]c2=O)cc1` (stereo unspecified), the result was inactive.

In another data set the test system is Trypanosoma brucei brucei. Description: Antitrypanocidal activity against Trypanosoma brucei brucei Lister 427 infected in ICR mouse assessed as reduction in parasitemia at 30 mg/kg, ip qd administered 24 hrs post infection for 4 consecutive days. The data set is classed as functional, organism-based. Also noted: dose 30 mg/kg.
Conditions: not given
As to `Nc1nc(N)c2c(-c3ccccc3)c(-c3ccc(F)cc3)[nH]c2n1`, the outcome was Active.
